In paper PMC3483362 (Journal of inorganic biochemistry, 2012):
pIC50: −log10 of the molar value. “Also recorded” adds a separate entry of the source.

Experiments:
[1] = system: Jurkat sh-Bak cells (Bax/Bak-deficient Jurkat cells); test: Activity against apoptosis-resistant cells; format: cell-based, human; settings: cisplatin-resistant
plasmid (pBR322) DNA = test: Electrophoresis mobility shift assay; format: binding; settings: 37 °C, 20 h, increasing molar ratios
Outline: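 pBR322 plasmid DNA (20 µg/mL) in 5 mM Tris/HCl, 50 mM NaClO₄, pH 7.39 was incubated with test compound at compound/DNA molar ratios of 0.25–4.0, 37 °C, 20 h, in the dark. Free DNA and cisplatin-DNA served as controls. Samples ran on 1% agarose in TAE for 1.5 h at 80 V, with GelRed staining for 30 min.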

Solubility = format: physicochemical
[2] = Stability in solution by 31P{1H} and 1H NMR; format: physicochemical; settings: RT
[3] = biological target: human serum albumin (HSA) (Homo sapiens, UniProt P02768); test: HSA fluorescence quenching; format: binding; settings: excitation 295 nm, HSA 10 µM, phosphate buffer pH 7.39; compared to cisplatin
Outline: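 HSA (10 µM) in phosphate buffer pH 7.39 received ten successive additions from an 8 mM DMSO stock of test compound, with a read 240 s after each. Tryptophan excitation was at 295 nm and emission was recorded at 300–450 nm at room temperature. Data were fitted to the Stern-Volmer equation F₀/F = 1 + K_SV[Q].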

[4] = system: DU-145 human prostate cancer cells; test: Cell death pathway; format: cell-based; settings: 24 h
Outline: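 DU-145 cells in RPMI 1640 with 5% FCS, L-glutamine and penicillin/streptomycin were seeded at 1×10⁵ cells/mL and allowed to attach. Test compound (1% DMSO, diluted in water) was given for 24 h. Nuclei were stained with Hoechst (10 µg/ml) and imaged under UV. For flow cytometry, cells went into Hepes pH 7.4 annexin buffer with Annexin V conjugate (0.5 µg/ml) and 7-AAD, 37 °C, 15 min.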

[5] = system: MOLT-4 human leukemia cell line; settings: read-out: IC50 MOLT-4; cited from earlier work
[6] = system: DU-145 human prostate cancer cells; test: Cytotoxicity by modified MTT-reduction method, 24 h; format: cell-based; settings: DU-145 cells
Outline: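 DU-145 cells were grown in RPMI 1640 with 5% FCS, L-glutamine and penicillin/streptomycin, seeded at 1 ×10⁵ cells/mL and allowed to attach. […] After 24 h, proliferation was read by a modified MTT-reduction method and IC₅₀ derived.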

Calf Thymus DNA = test: Interaction with CT DNA by circular dichroism; format: binding; settings: drug/DNA ratios 0.1-1.0, 37 °C, 20 h
Outline: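 CT DNA (195 µM) in 5 mM Tris/HCl, 50 mM NaClO₄, pH 7.39 received test compound from fresh 5 mM stocks in DMSO-H₂O (1:99). Mixtures were kept 20 h at 37 °C in the dark. CD spectra were recorded at 25 °C over 220–320 nm, blank-corrected, smoothed with a Savitzky-Golay filter, and expressed in molar ellipticity.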

[7] = system: human Jurkat-T acute lymphoblastic leukemia cells; test: Cytotoxicity by modified MTT-reduction method, 24 h; format: cell-based
Jurkat cells = test: Cell death pathway; format: cell-based, human; settings: 24 h, concentrations for IC50 values
Outline: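 Jurkat cells (5 ×10⁵ cells/ml) exposed to test compound for 24 h. Nuclei stained with Hoechst (10 µg/ml) and photographed under UV light. For flow cytometry, cells were held in annexin binding buffer (140 mM NaCl, 2.5 mM CaCl₂, 10 mM Hepes/NaOH, pH 7.4) with fluorescent AnnexinV (0.5 µg/ml) and 7-AAD (50ng/µl) at 37 °C for 15 min, then diluted with buffer and counted.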

human serum albumin (HSA), sequence (P02768 25-609): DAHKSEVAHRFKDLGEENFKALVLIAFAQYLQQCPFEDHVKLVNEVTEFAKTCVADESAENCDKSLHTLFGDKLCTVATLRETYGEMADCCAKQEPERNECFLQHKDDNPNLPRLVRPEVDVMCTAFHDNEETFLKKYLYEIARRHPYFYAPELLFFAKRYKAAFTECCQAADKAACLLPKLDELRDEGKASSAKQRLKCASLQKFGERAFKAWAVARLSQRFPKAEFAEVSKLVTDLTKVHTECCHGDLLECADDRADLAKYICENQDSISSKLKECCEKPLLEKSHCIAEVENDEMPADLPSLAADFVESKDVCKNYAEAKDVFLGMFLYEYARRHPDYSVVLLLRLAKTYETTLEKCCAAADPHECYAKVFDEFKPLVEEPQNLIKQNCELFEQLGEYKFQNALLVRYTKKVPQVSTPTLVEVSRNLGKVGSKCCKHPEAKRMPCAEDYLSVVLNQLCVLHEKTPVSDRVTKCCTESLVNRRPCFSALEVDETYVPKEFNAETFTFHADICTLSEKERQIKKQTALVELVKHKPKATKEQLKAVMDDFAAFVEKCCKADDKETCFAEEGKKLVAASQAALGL

Structure (SMILES)	toxicity to Jurkat sh-Bak cells [1]	effect on electrophoretic mobility of pBR322 forms (plasmid (pBR322) DNA)	solubility in H2O (Solubility; H2O)	stable in DMSO solution (time) ([2]; DMSO) [days]	stable in H2O (time) ([2]; H2O) [h]	quenching of HSA fluorescence [3]	cell death / growth in DU-145 cells [4]	pIC50 [5]	solubility at concentrations required for ITC (Solubility; ITC conditions, phosphate buffer)	times more cytotoxic than cisplatin [6] [times]	effect on CD spectrum of CT DNA / interaction with CT DNA (Calf Thymus DNA)	times more cytotoxic than cisplatin [7]	cell death in Jurkat cells (Jurkat cells)
N.N.[Cl][Pt][Cl] [Cisplatin, reference compound]	activity is totally dependent on the presence of functional Bax and Bak	decrease in mobility of the CCC form and an increase in mobility of the OC form	–	–	–	–	–	–	–	–	–	–	–
O=C(N=P12CN3CN(CN(C3)C1)C2)c1ccccn1 [Compound 1, TPA=N-C(O)-2-NC5H4 (N,N-IM)]	–	does not cause any shift for either form	soluble	14	3	–	–	–	–	–	–	–	–
O=C1[N-][Au]([Cl])([Cl])[n+]2ccccc21 [Compound 5, [AuCl2(HN-C(O)-2-NC5H4)]]	exhibited some toxicity	–	–	–	–	higher quenching	do not induce cell death in DU-145 at 24 h	5.51	poor solubility at the required concentrations	4	decrease in helicity (destabilizing effect); also recorded: interacts more strongly with DNA most likely by intercalation	seven	induced cell death in Jurkat cells; also recorded: induce both necrotic and apoptotic cell death
